The species entered for experiment [1] is Homo sapiens. As to the kind of experiment: Inhibition of human protein farnesyltransferase assessed as enzyme activity in presence of Fe2+ ions (reference value: 49%). On the set-up: scale not given: the % may be the effect or the level left.
For experiment [2], the species on record is Homo sapiens. As to the kind of experiment: Inhibition of human protein farnesyltransferase assessed as enzyme activity in presence of Zn2+ ions (reference value: 49%). On the set-up: scale not given: the % may be the effect or the level left.
Experiment [3] is filed under the species Homo sapiens. As to the kind of experiment: Inhibition of human protein farnesyltransferase assessed as enzyme activity in presence of Ca2+ ions (reference value: 49%). Set-up: scale not given: the % may be the effect or the level left.
Experiment [4] is filed under the species Homo sapiens. As to the kind of experiment: Inhibition of human protein farnesyltransferase assessed as enzyme activity in presence of Co2+ ions (reference value: 49%). On the set-up: scale not given: the % may be the effect or the level left.
Experiment [5] is filed under the species Homo sapiens. As to the kind of experiment: Inhibition of human protein farnesyltransferase assessed as enzyme activity in presence of Cu2+ ions (reference value: 49%). Set-up: scale not given: the % may be the effect or the level left.
For experiment [6], the species on record is Homo sapiens. As to the kind of experiment: Inhibition of human protein farnesyltransferase assessed as enzyme activity in presence of Ni2+ ions (reference value: 49%). On the set-up: scale not given: the % may be the effect or the level left.
The nature of experiment [7]: Inhibition of human protein farnesyltransferase using dansyl peptide containing CAAX as substrate in presence of farnesyl pyrophosphate after 15 mins by fluorescence assay.
Experiment [8] deals with ASPC1. As to the kind of experiment: Antiproliferative activity against human AsPC1 cells expressing K-Ras mutant after 2 days by trypan blue staining based assay. It is filed as functional, cell-based. In short, it runs like this:
(§1)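 Cells (AsPC-1, K-Ras mutant; or BxPC-3) were seeded at 1.0 × 10^4 per well and grown 1 d at 37 °C. The disulfide prodrug form was then added, and cells were incubated 2 days. At 0, 1 and 2 days after addition, cells were detached and stained with 0.4% trypan blue. Unstained (living) cells were counted.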

Experiment [9] concerns ASPC1. As to the kind of experiment: Antiproliferative activity against human AsPC1 cells expressing K-Ras mutant at 10 uM after 1 day in presence of DTT by trypan blue staining based assay. It is filed as functional, cell-based.
Another experiment relates to BXPC-3. As to the kind of experiment: Antiproliferative activity against human BxPC3 cells at 0.5 to 10 uM after 2 days by trypan blue staining based assay. It is filed as functional, cell-based. In short, it runs like this: as §1
The subject of experiment [10] is ASPC1. As to the kind of experiment: Antiproliferative activity against human AsPC1 cells expressing K-Ras mutant at 0.5 to 10 uM after 2 days by trypan blue staining based assay. The class given is functional, cell-based. An outline of the steps:
as §1

The source made the active and inactive calls. The rule behind the calls is not given here.

Turning to `SCCNCc1cc(-c2cccc3ccccc23)cc(CNCCS)n1`, the Activity in the experiment listed under Homo sapiens [1] stood at 38%; in the experiment listed under Homo sapiens [2] it was 100%; in the experiment filed under Homo sapiens [3], 48%; in the experiment listed under Homo sapiens [4], 66%; in the experiment listed under Homo sapiens [5] it was 47%; in the experiment listed under Homo sapiens [6], 67%.

Turning to `CCCCCCCCCCCCOC(=O)Nc1cc(CNCCS)nc(CNCCS)c1`, the IC50 (as a rule, the concentration that inhibits the measured activity by half) in experiment [7] was 2 µM. Also, the Activity entry in the experiment on ASPC1 [8] was “Dose-dependent effect”. In addition, the result with ASPC1 [9] was Active.

Consider `CC(C)=CCC/C(C)=C/CC/C(C)=C/COC(=O)Nc1cc(CNCCS)nc(CNCCS)c1`, for which the concentration for half-maximal inhibition (IC50) in experiment [7] was determined as 0.9 µM. For the same compound, the result in the experiment on ASPC1 [9], in the experiment with BXPC-3 and in the experiment on ASPC1 [10] was Active.

(Values after ChEMBL document CHEMBL4052723, “A novel inhibitor of farnesyltransferase with a zinc site recognition moiety and a farnesyl group” (Bioorg Med Chem Lett, 2017).)
